This note sets out measurements from ChEMBL document CHEMBL4725282, “Discovery of a Conformationally Constrained Oxazolidinone with Improved Safety and Efficacy Profiles for the Treatment of Multidrug-Resistant Tuberculosis” (J Med Chem, 2020).

Data set [1] in a line: Toxicity in male Sprague-Dawley rat assessed as change in neutrophil level at 450 mg/kg/day, po administered for 4 weeks followed by 2 week recovery period (Rvb =15.9 +/- 3.4 %). In kind it is organism-based. To be noted: in vivo, 672 h.
Data set [2] can be described thus: Apparent permeability in human Caco-2 cells at 50 uM after 1 hr by UPLC analysis. It counts as ADME, cell-based. An outline of the steps: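 Caco-2 monolayers on Transwells, cultured 21 days, TEER required >500 Ω×cm². Compound at 50 μM added apically, 1 h at 37 °C. Transported compound quantified by UPLC. Papp = (dQ/dt)/(C0×A).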
In general terms: Passage across Caco-2 layers is used to estimate intestinal permeability.

Data set [3] in a line: Genotoxicity in CHO-WBL cells assessed as chromosome aberration at 20 to 150 ug/ml measured after 20 hrs in presence of S9 fraction by Giemsa staining based. It counts as toxicity, subcellular, Cricetulus griseus. To be noted: chinese hamster, s9, 20 h, dose 20-150 µg/ml. The procedure, abridged:
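CHO-WBL cells in McCoy's 5A with 10% FBS, seeded 20-24 h before treatment. Compound in DMSO, with or without serum-free S-9 mix. Treatment either 3 h, then HBSS wash and 17 h further culture, or 20 h; harvest at 20 h from treatment start. Colcemid 0.1 μg/mL for the final 2 h, hypotonic KCl, methanol:acetic acid fixation, Giemsa stain. 300 metaphases per concentration (150 per duplicate flask) scored.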

The nature of data set [4]: Toxicity in male Sprague-Dawley rat assessed as change in mean platelet volume at 50 mg/kg/day, po administered for 4 weeks followed by 2 week recovery period (Rvb =7.0 +/- 0.4 fL). In kind it is organism-based. To be noted: in vivo, 672 h.
Data set [5] is described as follows: Toxicity in male Sprague-Dawley rat assessed as change in red blood cell count at 150 mg/kg/day, po administered for 4 weeks followed by 2 week recovery period (Rvb =7.86 +/- 0.32 10^12/L). In kind it is organism-based. To be noted: in vivo, 672 h.
The target of data set [6] is Cytochrome P450 3A4 (Homo sapiens, UniProt P08684). The data set is described as follows: Inhibition of CYP3A4 in human liver microsomes after 20 mins by LC-MS/MS analysis. In kind it is ADME. An outline of the steps: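 Human liver microsomes (0.2 mg/mL) in phosphate buffer, 20 min incubation with compound at 0.1-50 μM alongside isoform-specific substrates and a positive control. Substrate remaining monitored by LC-MS/MS at each concentration; IC50 derived.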
For orientation: Liver microsomes are a subcellular fraction often used to study metabolism.

Data set [7] in a line: Toxicity in female Sprague-Dawley rat assessed as change in reticulocyte level at 50 mg/kg/day, po administered for 4 weeks followed by 2 week recovery period (Rvb =2.85 +/- 0.53 %). In kind it is organism-based. The conditions noted are these: in vivo, 672 h.
Data set [8] can be described thus: Toxicity in male Sprague-Dawley rat assessed as ophthalmic changes at 50 to 450 mg/kg/day, po administered for 4 weeks measured within 7 days of post last dose. In kind it is organism-based. The conditions noted are these: in vivo, 672 h, dose 50-450 mg/kg/day.
Data set [9] is described as follows: Toxicity in female Sprague-Dawley rat assessed as mortality at 50 to 450 mg/kg/day, po administered for 4 weeks. In kind it is organism-based. The conditions noted are these: in vivo, 672 h, dose 50-450 mg/kg/day. The procedure, abridged:
(§1)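 SD rats, 6-7 weeks old (96 in total), split into vehicle, 50, 150 and 450 mg/kg/day groups of 12 females and 12 males each, given oral doses once daily for 4 weeks, then 2 weeks of recovery. Mortality, body weight, food intake, eyes, urine and neuropsychic signs were observed. Organ and bone marrow histopathology was done on 8 rats per sex per group after the last dose and on the remaining 4 per sex after 14 days of recovery.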

Data set [10] is described as follows: Toxicity in female Sprague-Dawley rat assessed as change in mean platelet volume at 50 mg/kg/day, po administered for 4 weeks followed by 2 week recovery period (Rvb =7.1 +/- 0.5 fL). To be noted: in vivo, 672 h. It counts as organism-based.
The nature of data set [11]: Toxicity in male Sprague-Dawley rat assessed as change in hematocrit level at 450 mg/kg/day, po administered for 4 weeks followed by 2 week recovery period (Rvb =45.2 +/- 1.7 %). It counts as organism-based. To be noted: in vivo, 672 h.
Data set [12] can be described thus: Toxicity in female Sprague-Dawley rat assessed as change in lymphocyte level at 50 mg/kg/day, po administered for 4 weeks followed by 2 week recovery period (Rvb =76.9 +/- 4.6 %). It counts as organism-based. The conditions noted are these: in vivo, 672 h.
Data set [13] is described as follows: Toxicity in female Sprague-Dawley rat assessed as histopathological changes at 50 to 450 mg/kg/day, po administered for 4 weeks followed by 2 week recovery period. It counts as organism-based. The conditions noted are these: in vivo, 672 h, dose 50-450 mg/kg/day. An outline of the steps:
as §1

Data set [14] in a line: Toxicity in female Sprague-Dawley rat assessed as abnormalities in urine at 50 to 450 mg/kg/day, po administered for 4 weeks measured within last 7 days of treatment period. It counts as organism-based. To be noted: in vivo, 672 h, dose 50-450 mg/kg/day. An outline of the steps: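 SD rats, 6-7 weeks, 12 male and 12 female per group. Oral dosing once daily at 50, 150 or 450 mg/kg/day or vehicle for 4 weeks, then 2-week recovery. 8 per sex dissected after last dose, remaining 4 per sex after 14-day recovery. Body weight, urine, food intake and clinical signs monitored.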

The nature of data set [15]: Toxicity in female Sprague-Dawley rat assessed as ophthalmic changes at 50 to 450 mg/kg/day, po administered for 4 weeks followed by 2 week recovery period. It counts as organism-based. The conditions noted are these: in vivo, 1008 h, dose 50-450 mg/kg/day, time 6 weeks. An outline of the steps:
as §1

Data set [16] in a line: Toxicity in male Sprague-Dawley rat assessed as abnormalities in urine at 50 to 450 mg/kg/day, po administered for 4 weeks followed by 2 week recovery period measured within last 7 days of recover period. In kind it is organism-based. To be noted: in vivo, 672 h, dose 50-450 mg/kg/day. An outline of the steps:
as §1

The nature of data set [17]: Toxicity in female Sprague-Dawley rat assessed as histopathological changes in bone marrow at 450 mg/kg/day, po administered for 4 weeks followed by 2 week recovery period. It counts as organism-based. The conditions noted are these: in vivo, 672 h. An outline of the steps:
as §1

Data set [18] is described as follows: Toxicity in male Sprague-Dawley rat assessed as mortality at 50 to 450 mg/kg/day, po administered for 4 weeks. It counts as organism-based. The conditions noted are these: in vivo, 672 h, dose 50-450 mg/kg/day.
The subject of data set [19] is Mycobacterium tuberculosis. As to the kind of experiment: Antitubercular activity against Mycobacterium tuberculosis H37Rv infected in Balb/c mouse assessed as lung bacterial burden by measuring colony forming unit at 100 mg/kg/day, po administered via gavage 5 times per week for 3 weeks starting from 10 days post-infection and measured 24 hrs post last dose (reference value: 7.102 +/- 0.152 log10CFU). It counts as functional. To be noted: time 22 day. An outline of the steps:
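Female SPF BALB/c mice, 6 per group, aerosol-infected with M. tuberculosis H37Rv to deposit 50-100 bacilli per lung. Compound suspended in 0.5% CMC, given by oral gavage from day 10 post-infection, 5 times per week for 3 weeks; controls got 0.5% CMC. Lungs harvested the day after the last dose, homogenised, diluted in HBSS, plated on 7H11 agar in duplicate, incubated 3 weeks at 37 °C. Result expressed as mean log10 CFU; t-test versus control.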

Data set [20] has as its target Cytochrome P450 2C9 (Homo sapiens, UniProt P11712). The data set is described as follows: Inhibition of CYP2C9 in human liver microsomes after 20 mins by LC-MS/MS analysis. In kind it is ADME.
Data set [21] can be described thus: Toxicity in male Sprague-Dawley rat assessed as abnormalities in urine at 50 to 450 mg/kg/day, po administered for 4 weeks measured within last 7 days of treatment period. In kind it is organism-based. The conditions noted are these: in vivo, 672 h, dose 50-450 mg/kg/day. An outline of the steps:
as §1

Data set [22] can be described thus: Toxicity in male Sprague-Dawley rat assessed as change in red blood cell count at 50 mg/kg/day, po administered for 4 weeks followed by 2 week recovery period (Rvb =7.86 +/- 0.32 10^12/L). To be noted: in vivo, 672 h. It counts as organism-based.

One may read the Papp as the rate of passage across a membrane or cell layer, normalised by area and donor concentration. For orientation: IC50 means the midpoint of a concentration-inhibition curve.

Chain of Cytochrome P450 3A4 (P08684 whole entry, canonical isoform): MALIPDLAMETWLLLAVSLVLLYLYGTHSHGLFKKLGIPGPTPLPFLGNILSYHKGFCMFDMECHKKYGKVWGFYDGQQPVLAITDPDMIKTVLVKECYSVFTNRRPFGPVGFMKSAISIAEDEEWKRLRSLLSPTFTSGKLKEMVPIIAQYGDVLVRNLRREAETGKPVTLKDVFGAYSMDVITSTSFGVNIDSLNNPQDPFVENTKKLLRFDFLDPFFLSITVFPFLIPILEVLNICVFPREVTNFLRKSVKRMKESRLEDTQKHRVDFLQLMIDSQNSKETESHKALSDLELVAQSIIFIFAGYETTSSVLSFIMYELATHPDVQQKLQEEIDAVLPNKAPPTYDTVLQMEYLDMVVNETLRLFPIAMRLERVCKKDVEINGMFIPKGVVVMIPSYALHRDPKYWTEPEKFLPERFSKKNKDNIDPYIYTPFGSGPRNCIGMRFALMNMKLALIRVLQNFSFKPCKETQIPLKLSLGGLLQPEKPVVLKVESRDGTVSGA
Chain of Cytochrome P450 2C9 (P11712 whole entry): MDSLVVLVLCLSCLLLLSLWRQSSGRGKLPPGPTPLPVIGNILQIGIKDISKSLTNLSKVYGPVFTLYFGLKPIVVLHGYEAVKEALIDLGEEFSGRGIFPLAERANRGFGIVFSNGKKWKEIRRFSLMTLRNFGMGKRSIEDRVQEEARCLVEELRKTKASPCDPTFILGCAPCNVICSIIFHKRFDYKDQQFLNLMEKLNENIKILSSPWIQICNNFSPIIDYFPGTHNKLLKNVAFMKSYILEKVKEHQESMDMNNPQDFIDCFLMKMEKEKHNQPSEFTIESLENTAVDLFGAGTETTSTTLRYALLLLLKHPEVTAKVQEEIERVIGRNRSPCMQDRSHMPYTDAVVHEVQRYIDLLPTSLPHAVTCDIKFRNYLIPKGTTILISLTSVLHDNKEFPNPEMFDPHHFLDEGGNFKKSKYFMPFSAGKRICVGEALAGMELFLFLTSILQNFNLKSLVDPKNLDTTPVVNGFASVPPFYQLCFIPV

For `CC(=O)NC[C@@H]1OC(=O)N2c3cc(F)c(N4CCSCC4)cc3OC[C@@H]12`, the Activity is given as 13.7% in data set [1]; “Non-Toxic” in data set [3]; 7 fL in [4]; 7.62 10^12/L in data set [5]; 3.25% in [7]; “Non-Toxic” in [8]. Besides, the Activity result in data set [9] is recorded as “Non-Toxic”; in [10], 7.1 fL; in data set [11], 43.8%; in [12], 80.7%; in data set [13] it was “Non-Toxic”; in [14], “Non-Toxic”. The Activity entry was “Non-Toxic” in data set [15]; “Non-Toxic” in [16]; “Non-Toxic” in data set [17]; “Non-Toxic” in [18]; 1.954 log10CFU in data set [19]; “Non-Toxic” in [21]. Besides, in [22], the Activity is recorded as 7.29 10^12/L. In data set [2], the Papp at 1 h, 50 µM was 67.6 ×10⁻⁶ cm/s. The IC50 in data set [6] and in data set [20] was greater than 50 µM throughout.
